Legend:
Rattus norvegicus [1] = test: Compound tested for its effect on Nonconflict(VI) operant responding of rats at a dose of 30.0 mg/kg administered perorally.; format: functional; conditions: route oral
Procedure, shortened: (§1)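 Cook-Davidson conflict procedure in rats given oral doses. Rats lever-press for milk reward with shock (conflict, FR) and without shock (nonconflict, VI). Value is % change in response rate, with significance set at P < 0.05. The minimally effective oral dose is taken as the dose raising conflict responding or lowering VI responding.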

Rattus norvegicus [2] = species: Rattus norvegicus; test: Anxiolytic response measured by antagonism of pentylenetetrazole discriminative stimuli in rats.; format: functional
Procedure, shortened: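 Rats trained to discriminate a subconvulsant dose of pentylenetetrazole (PTZ) from vehicle. Test compound given 30 min before the PTZ dose. Antagonism of the PTZ stimulus is scored as the anxiolytic response. ED50 values by probit analysis, with 95% confidence limits.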

Rattus norvegicus [3] = test: Compound tested for its effect on conflict(FR) operant responding of rats at a dose of 10.0 mg/kg administered perorally.; format: functional; conditions: route oral; procedure, shortened: as §1
Rattus norvegicus [4] = test: Minimal effective oral dose to cause VI response decrement in rats.; format: functional; procedure, shortened: as §1
Rattus norvegicus [5] = test: Compound tested for its effect on conflict(FR) operant responding of rats at a dose of 30.0 mg/kg administered perorally.; format: functional; conditions: route oral; procedure, shortened: as §1
Rattus norvegicus [6] = test: Compound tested for its effect on Nonconflict(VI) operant responding of rats at a dose of 10.0 mg/kg administered perorally.; format: functional; conditions: route oral; procedure, shortened: as §1
[7] = target: GABA-A receptor; anion channel; test: Displacement of [3H]flunitrazepam (FNZ) from GABA-A benzodiazepine receptor in rat forebrain
[8] = target: GABA-A receptor; anion channel (Rattus norvegicus) (UniProt O09028+P15431+P18506+P18508+P19969+P20236+P23574+P23576+P28471+P28473+P30191+P62813+P63079+P63138+Q91ZM7+Q9ES14); test: GABA ratio measured by the IC50 in the absence of GABA compared to the IC50 in the presence of GABA in rats.
Procedure, shortened: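 Modified [3H]flunitrazepam binding in rat forebrain, with IC50 measured with and without GABA. Ratio = IC50 without GABA divided by IC50 with GABA.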

Rattus norvegicus [9] = test: Minimal effective oral dose to cause increase in conflict response in rats after po administration.; format: functional; procedure, shortened: as §1
Rattus norvegicus [10] = test: Compound tested for its effect on Nonconflict (VI) operant responding of rats at a dose of 1.0 mg/Kg administered perorally.; format: functional; procedure, shortened: as §1
Rattus norvegicus [11] = test: Compound tested for its effect on conflict (FR) operant responding of rats at a dose of 1.0 mg/Kg administered perorally.; format: functional; procedure, shortened: as §1
Rattus norvegicus [12] = test: Compound tested for its effect on Nonconflict (VI) operant responding of rats at a dose of 3.0 mg/Kg administered perorally.; format: functional; procedure, shortened: as §1
Rattus norvegicus [13] = test: Compound tested for its effect on conflict (FR) operant responding of rats at a dose of 3.0 mg/Kg administered perorally.; format: functional; procedure, shortened: as §1
Rattus norvegicus [14] = test: Compound tested for its effect on conflict(FR) operant responding of rats at a dose of 1.0 mg/kg administered perorally.; format: functional; conditions: route oral; procedure, shortened: as §1
Rattus norvegicus [15] = test: Compound tested for its effect on conflict(FR) operant responding of rats at a dose of 3.0 mg/kg administered perorally.; format: functional; conditions: route oral; procedure, shortened: as §1
Rattus norvegicus [16] = test: Compound tested for its effect on Nonconflict(VI) operant responding of rats at a dose of 1.0 mg/kg administered perorally.; format: functional; conditions: route oral; procedure, shortened: as §1
Rattus norvegicus [17] = test: Compound tested for its effect on Nonconflict(VI) operant responding of rats at a dose of 3.0 mg/kg administered perorally.; format: functional; conditions: route oral; procedure, shortened: as §1
Rattus norvegicus [18] = test: Compound tested for its effect on conflict (FR) operant responding of rats at a dose of 10.0 mg/Kg administered perorally.; format: functional; procedure, shortened: as §1
Rattus norvegicus [19] = test: Minimal effective oral dose to cause ethanol interaction in rats.; format: functional
Procedure, shortened: (§2)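 Rotorod test of ethanol interaction in male Wistar (Crl:(WI)BR) rats, 130–160 g. Vehicle or test compound (0, 1, 3, 10 mg/kg) given orally 30 min before ethanol. Graded ethanol doses given ip 30 min before rotorod testing. Ethanol ED50 reported with confidence limits, P < 0.05.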

Rattus norvegicus [20] = test: Interaction with ethanol in Rotarod performance at a dose of 0 mg/Kg in rats.; format: functional; procedure, shortened: as §2
Rattus norvegicus [21] = test: Interaction with ethanol in Rotarod performance at a dose of 3 mg/Kg in rats.; format: functional; procedure, shortened: as §2
Rattus norvegicus [22] = test: Interaction with ethanol in Rotarod performance at a dose of 10 mg/Kg in rats.; format: functional; procedure, shortened: as §2
Rattus norvegicus [23] = test: Interaction with ethanol in Rotarod performance at a dose of 1 mg/Kg in rats.; format: functional; procedure, shortened: as §2
Rattus norvegicus [24] = test: Compound tested for its effect on Nonconflict (VI) operant responding of rats at a dose of 10.0 mg/Kg administered perorally.; format: functional; procedure, shortened: as §1
[25] = target: GABA-A receptor; anion channel; test: Displacement of [3H]flunitrazepam from GABA-A Benzodiazepine receptors in rat forebrain

Structure (SMILES): Oc1nc2c(c3nc(-c4ccc(F)cc4)nn13)CN(Cc1ccccc1)CC2
- Change in response rate (Rattus norvegicus [1]): -38%
- ED50 (Rattus norvegicus [2]): 2.55 mg/kg
- Change in response rate (Rattus norvegicus [3]): 30%
- MED (Rattus norvegicus [4]): 30 mg/kg
- Change in response rate (Rattus norvegicus [5]): 372%
- Change in response rate (Rattus norvegicus [6]): -17%
- IC50 [7]: 5.35 nM
- GABA ratio [8]: 1.7
- MED (Rattus norvegicus [9]): 30 mg/kg

Structure (SMILES): NC(Cc1ccccc1)C(=O)N1CCc2nc(O)n3nc(-c4ccccc4F)nc3c2C1 (stereo not drawn)
- IC50 [7]: > 100 nM

Structure (SMILES): O=C(Nc1ccccc1)N1CCc2nc(O)n3nc(-c4ccccc4F)nc3c2C1
- IC50 [7]: 67 nM

Structure (SMILES): Oc1nc2c(c3nc(-c4ccccc4F)nn13)CCC2
- IC50 [7]: 4.7 nM

Structure (SMILES): O=S(=O)(c1cccnc1)N1CCc2nc(O)n3nc(-c4ccccc4F)nc3c2C1
- IC50 [7]: 5.34 nM
- GABA ratio [8]: 1.3

Structure (SMILES): Oc1nc2c(c3nc(-c4ccccc4F)nn13)CN(CCc1ccccc1)CC2
- IC50 [7]: 28 nM

Structure (SMILES): O=C(Cc1ccccc1)N1CCc2nc(O)n3nc(-c4ccccc4F)nc3c2C1
- IC50 [7]: 140 nM

Structure (SMILES): CC(C)N1CCc2nc(O)n3nc(-c4ccccc4F)nc3c2C1
- IC50 [7]: 105 nM

Structure (SMILES): Oc1nc2c(c3nc(-c4ccccn4)nn13)CN(Cc1ccccc1)CC2
- ED50 (Rattus norvegicus [2]): 26 mg/kg
- IC50 [7]: 20.6 nM
- GABA ratio [8]: 1.6

Structure (SMILES): Oc1nc2c(c3nc(-c4ccccc4Cl)nn13)CN(Cc1ccccc1)CC2
- ED50 (Rattus norvegicus [2]): 0.5 mg/kg
- MED (Rattus norvegicus [4]): 3 mg/kg
- Change in response rate (Rattus norvegicus [10]): 1%
- Change in response rate (Rattus norvegicus [11]): 18%
- Change in response rate (Rattus norvegicus [12]): -40%
- Change in response rate (Rattus norvegicus [13]): 58%
- IC50 [7]: 1.7 nM
- GABA ratio [8]: 1.4
- MED (Rattus norvegicus [9]): 3 mg/kg

Structure (SMILES): CCN1CCc2nc(O)n3nc(-c4ccccc4F)nc3c2C1
- IC50 [7]: 150 nM

Structure (SMILES): Cc1ccc(S(=O)(=O)N2CCc3nc(O)n4nc(-c5ccccc5F)nc4c3C2)cc1
- IC50 [7]: 1.77 nM
- GABA ratio [8]: 0.99

Structure (SMILES): Oc1nc2c(c3nc(-c4ccccc4F)nn13)CN(Cc1ccccc1)CC2
- Change in response rate (Rattus norvegicus [14]): 19%
- Change in response rate (Rattus norvegicus [1]): -52%
- ED50 (Rattus norvegicus [2]): 0.66 mg/kg
- Change in response rate (Rattus norvegicus [3]): 206%
- MED (Rattus norvegicus [4]): 30 mg/kg
- Change in response rate (Rattus norvegicus [5]): 282%
- Change in response rate (Rattus norvegicus [6]): -44%
- Change in response rate (Rattus norvegicus [15]): 173%
- IC50 [7]: 0.44 nM
- GABA ratio [8]: 1.06
- MED (Rattus norvegicus [9]): 10 mg/kg
- Change in response rate (Rattus norvegicus [16]): 0%
- Change in response rate (Rattus norvegicus [17]): -13%

Structure (SMILES): CC1c2nc(O)n3nc(-c4ccccc4F)nc3c2CN1Cc1ccccc1 (stereo not drawn)
- IC50 [7]: > 1000 nM

Structure (SMILES): Oc1nc2c(c3nc(-c4ccccc4)nn13)CN(Cc1ccccc1)CC2
- Change in response rate (Rattus norvegicus [18]): 367%
- MED (Rattus norvegicus [19]): 1 mg/kg
- ED50 (Rattus norvegicus [20]): 1320 mg/kg
- ED50 (Rattus norvegicus [2]): 2.6 mg/kg
- ED50 (Rattus norvegicus [21]): 832 mg/kg
- ED50 (Rattus norvegicus [22]): 563 mg/kg
- ED50 (Rattus norvegicus [23]): 984 mg/kg
- Change in response rate (Rattus norvegicus [10]): 0%
- Change in response rate (Rattus norvegicus [24]): 12%
- Change in response rate (Rattus norvegicus [11]): 35%
- Change in response rate (Rattus norvegicus [12]): -4%
- Change in response rate (Rattus norvegicus [13]): 167%
- IC50 [7]: 2.19 nM
- GABA ratio [8]: 1.4
- MED (Rattus norvegicus [9]): 3 mg/kg

Structure (SMILES): O=C1C2C=Nc3ccccc3C2=NN1c1ccccc1 (stereo not drawn) [CGS-8216]
- IC50 [25]: 0.45 nM
- GABA ratio [8]: 0.82
